Legend:
Type in all cases: functional
[1] = Growth inhibition of human BE(2)-C cells after 72 hrs y MTT assay
How it was run: (§1)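 Cells kept in DMEM with 10% FBS, 10 mM sodium bicarbonate, penicillin, streptomycin and 4 mM glutamine at 37 °C under 5% CO2. Log-phase cells were plated in duplicate at 2500–4000 cells/well. After 24 h, compound in medium was added; analogue stocks were 40 mM in DMSO. Growth was read after 72 h by MTT absorbance at 540 nm in dose-response testing.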

[2] = Growth inhibition of human SJ-G2 cells after 72 hrs y MTT assay; conditions: SJ-G2, 72 h; how it was run: as §1
A-431 [3] = experiment: Growth inhibition of human A431 cells after 72 hrs y MTT assay; conditions: A-431, 72 h; how it was run: as §1
A2780 [4] = experiment: Growth inhibition of human A2780 cells after 72 hrs y MTT assay; conditions: A2780, 72 h; how it was run: as §1
NCI-H460 [5] = experiment: Growth inhibition of human H460 cells after 72 hrs y MTT assay; conditions: NCI-H460, 72 h; how it was run: as §1
DU-145 [6] = experiment: Growth inhibition of human DU145 cells after 72 hrs y MTT assay; conditions: DU-145, 72 h; how it was run: as §1
HT-29 [7] = experiment: Growth inhibition of human HT-29 cells after 72 hrs y MTT assay; conditions: HT-29, 72 h; how it was run: as §1
SW480 [8] = experiment: Growth inhibition of human SW480 cells after 72 hrs y MTT assay; conditions: SW480, 72 h; how it was run: as §1
MCF7 [9] = experiment: Growth inhibition of human MCF7 cells after 72 hrs y MTT assay; conditions: MCF7, 72 h; how it was run: as §1
NCI-H460 [10] = experiment: Growth inhibition of human H460 cells at 100 uM after 72 hrs y MTT assay; conditions: for inhibition of growth at 100 µM: Homo sapiens, NCI-H460, 72 h, read-out: GI
How it was run: (§2)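 Log-phase cells in supplemented DMEM (10% FBS, 4 mM glutamine, antibiotics; 37 °C, 5% CO2) were plated in duplicate at 2500–4000 cells/well. Compound was added 24 h later at a fixed 100 µM, from 40 mM DMSO stocks. After 72 h, MTT absorbance was read at 540 nm and expressed as percent growth inhibition; 100% means total inhibition.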

A2780 [11] = experiment: Growth inhibition of human A2780 cells at 100 uM after 72 hrs y MTT assay; conditions: for inhibition of growth at 100 µM: Homo sapiens, A2780, 72 h, read-out: GI; how it was run: as §2
[12] = Growth inhibition of human SJ-G2 cells at 100 uM after 72 hrs y MTT assay; conditions: for inhibition of growth at 100 µM: Homo sapiens, SJ-G2, 72 h, read-out: GI; how it was run: as §2
A-431 [13] = experiment: Growth inhibition of human A431 cells at 100 uM after 72 hrs y MTT assay; conditions: for inhibition of growth at 100 µM: Homo sapiens, A-431, 72 h, read-out: GI; how it was run: as §2
DU-145 [14] = experiment: Growth inhibition of human DU145 cells at 100 uM after 72 hrs y MTT assay; conditions: for inhibition of growth at 100 µM: Homo sapiens, DU-145, 72 h, read-out: GI; how it was run: as §2
[15] = Growth inhibition of human BE(2)-C cells at 100 uM after 72 hrs y MTT assay; conditions: for inhibition of growth at 100 µM: Homo sapiens, BE(2)-C, 72 h, read-out: GI; how it was run: as §2
HT-29 [16] = experiment: Growth inhibition of human HT-29 cells at 100 uM after 72 hrs y MTT assay; conditions: for inhibition of growth at 100 µM: Homo sapiens, HT-29, 72 h, read-out: GI; how it was run: as §2
SW480 [17] = experiment: Growth inhibition of human SW480 cells at 100 uM after 72 hrs y MTT assay; conditions: for inhibition of growth at 100 µM: Homo sapiens, SW480, 72 h, read-out: GI; how it was run: as §2
MCF7 [18] = experiment: Growth inhibition of human MCF7 cells at 100 uM after 72 hrs y MTT assay; conditions: for inhibition of growth at 100 µM: Homo sapiens, MCF7, 72 h, read-out: GI; how it was run: as §2

| GI50 (A-431 [3]) | GI50 (A2780 [4]) | GI50 (NCI-H460 [5]) | GI50 (DU-145 [6]) | GI50 (HT-29 [7]) | GI50 (SW480 [8]) | GI50 (MCF7 [9]) | Compound | GI50 [1] | GI50 [2] | also measured |
| --- | --- | --- | --- | --- | --- | --- | --- | --- | --- | --- |
| > 100 µM | > 100 µM | > 100 µM | > 100 µM | 45 µM | > 100 µM | > 100 µM | O=C1O[C@H](OC2CCCCC2)[C@@H]2[C@H]1[C@H]1CC[C@@H]2O1 | > 100 µM | 41 µM |  |
|  |  |  |  |  |  |  | CC1OC1CO[C@@H]1OC(=O)[C@H]2[C@@H]1[C@@H]1CC[C@H]2O1 (stereo not given in full) |  |  | inhibition of growth at 100 µM (NCI-H460 [10]): 9%; inhibition of growth at 100 µM (A2780 [11]): 26%; inhibition of growth at 100 µM [12]: 80%; inhibition of growth at 100 µM (A-431 [13]): 18%; inhibition of growth at 100 µM (DU-145 [14]): 17%; inhibition of growth at 100 µM [15]: 23%; inhibition of growth at 100 µM (HT-29 [16]): 70%; inhibition of growth at 100 µM (SW480 [17]): 17%; inhibition of growth at 100 µM (MCF7 [18]): 27% |
| 87 µM | 22 µM | > 100 µM | 84 µM | 17 µM | 9 µM | 20 µM | CCOP(=O)(OCC)OCCCO[C@H]1OC(=O)[C@H]2[C@@H]1[C@@H]1CC[C@H]2O1 | 9 µM | 43 µM |  |
| > 100 µM | 81 µM | > 100 µM | > 100 µM | 37 µM | > 100 µM | 89 µM | O=C1O[C@H](OCCCOP(=O)(OCC(Cl)(Cl)Cl)OCC(Cl)(Cl)Cl)[C@@H]2[C@H]1[C@H]1CC[C@@H]2O1 | > 100 µM | 41 µM |  |
| 52 µM | 33 µM |  | 65 µM | 42 µM | 65 µM | 45 µM | O=C1O[C@H](OCCCOP(=O)(O)O)[C@@H]2[C@H]1[C@H]1CC[C@@H]2O1 | 67 µM | 57 µM |  |
| > 100 µM | > 100 µM | > 100 µM | > 100 µM | 50 µM | > 100 µM | > 100 µM | CCCCOC1OC(=O)[C@H]2[C@@H]1[C@@H]1CC[C@H]2O1 (single isomer, unassigned) | 93 µM | 32 µM |  |
|  |  |  |  |  |  |  | O=C1O[C@H](OCC2CO2)[C@@H]2[C@H]1[C@H]1CC[C@@H]2O1 (stereo in doubt; 19) |  |  | inhibition of growth at 100 µM (NCI-H460 [10]): 11%; growth inhibition (GI) (A2780 [11]): 46%; growth inhibition (GI) [12]: 75%; inhibition of growth at 100 µM (A-431 [13]): 35%; inhibition of growth at 100 µM (DU-145 [14]): 33%; growth inhibition (GI) (HT-29 [16]): 69%; growth inhibition (GI) (SW480 [17]): 32%; growth inhibition (GI) (MCF7 [18]): 37% |
|  |  |  |  |  |  |  | O=C1O[C@H](OCC2CO2)[C@@H]2[C@H]1[C@H]1CC[C@@H]2O1 (stereo in doubt; 20) |  |  | growth inhibition (GI) (NCI-H460 [10]): 7%; growth inhibition (GI) (A2780 [11]): 83%; inhibition of growth at 100 µM [12]: 59%; growth inhibition (GI) (A-431 [13]): 18%; growth inhibition (GI) (DU-145 [14]): 21%; inhibition of growth at 100 µM [15]: 42%; inhibition of growth at 100 µM (HT-29 [16]): 52%; inhibition of growth at 100 µM (SW480 [17]): 16%; inhibition of growth at 100 µM (MCF7 [18]): 43% |
|  |  |  |  |  |  |  | O=C1O[C@@H](OCC2CO2)[C@@H]2[C@H]1[C@H]1CC[C@@H]2O1 (stereo in doubt; 21) |  |  | inhibition of growth at 100 µM (NCI-H460 [10]): 7%; inhibition of growth at 100 µM (A2780 [11]): 42%; growth inhibition (GI) [12]: 73%; inhibition of growth at 100 µM (A-431 [13]): 22%; inhibition of growth at 100 µM (DU-145 [14]): 25%; growth inhibition (GI) [15]: 35%; growth inhibition (GI) (HT-29 [16]): 68%; growth inhibition (GI) (SW480 [17]): 23%; growth inhibition (GI) (MCF7 [18]): 33% |
|  |  |  |  |  |  |  | O=C1O[C@@H](OCC2CO2)[C@@H]2[C@H]1[C@H]1CC[C@@H]2O1 (stereo in doubt; 22) |  |  | growth inhibition (GI) (NCI-H460 [10]): 14%; inhibition of growth at 100 µM [12]: 76%; growth inhibition (GI) (A-431 [13]): 28%; growth inhibition (GI) (DU-145 [14]): 30%; inhibition of growth at 100 µM [15]: 38%; inhibition of growth at 100 µM (HT-29 [16]): 74%; inhibition of growth at 100 µM (SW480 [17]): 28%; inhibition of growth at 100 µM (MCF7 [18]): 40% |

| Compound | GI50 (A-431 [3]) | GI50 (A2780 [4]) | GI50 (NCI-H460 [5]) | GI50 (DU-145 [6]) | GI50 (HT-29 [7]) | GI50 (SW480 [8]) | GI50 (MCF7 [9]) | GI50 [1] | GI50 [2] | also measured |
| --- | --- | --- | --- | --- | --- | --- | --- | --- | --- | --- |
| O=C1O[C@H](OCCCOP(=O)(Oc2ccccc2)Oc2ccccc2)[C@@H]2[C@H]1[C@H]1CC[C@@H]2O1 | > 100 µM | > 100 µM | > 100 µM | > 100 µM | 40 µM | > 100 µM | > 100 µM | > 100 µM | 40 µM |  |
| O=C1OC(=O)C2C3CCC(O3)C12 (stereo not given) [DEMETHYL-CANTHARIDIN] | 72 µM | 27 µM | > 100 µM | 90 µM | 23 µM | 41 µM | 34 µM | 36 µM | 23 µM |  |
